IC50 and Activity data for 7 compounds are collected here from ChEMBL document CHEMBL5046283, “Design, Synthesis, and Biological Evaluation of the First Inhibitors of Oncogenic CHD1L” (J Med Chem, 2022).

One may read the IC50 as the concentration that gives 50% inhibition.

The nature of data set [1]: Cytotoxicty against CRC042 patient-derived tumor organoids assessed as reduction in cell viability incubated for 72 hrs by CellTiter Glo assay. The format is functional. The conditions noted are these: Homo sapiens, Neoplasm. The method in brief: (§1)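 Patient cells washed with PBS, digested with TrypLE and passed through a 100 μm strainer. Seeded at 5,000 cells/well with 2% Matrigel and left 72 h to self-assemble as organoids, then dosed for 72 h. CellTiter Glo 3D added 1:1, 45 min at room temperature with shaking, luminescence read. Normalised to 0.5% DMSO; triplicate experiments, technical n = 3.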

A short description of data set [2]: Inhibition of recombinant catalytic CHD1L (unknown origin) preincubated for 10 mins followed by ATP addition measured after 1 hr by plate reader analysis. Set-up: species or system Homo sapiens. The method in brief:
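800 nM catalytic CHD1L and 200 nM mononucleosome preincubated with inhibitor for 10 min at 37 °C in 50 mM Tris pH 7.5, 50 mM NaCl, 5 mM MgCl2, 2 mM DTT, 5% glycerol. Reaction started with 10 μM ATP, 1 h at 37 °C. Phosphate sensor added (500 nM), fluorescence read at ex 430/em 450. No-enzyme background; normalised to DMSO; triplicate.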

Data set [3] has as its system SW-620. Nature of the data set: Cytotoxicity against human SW-620 tumor organoid assessed as reduction in cell viability incubated for 72 hrs by CellTiter Glo assay. The format is functional, cell-based. The conditions noted are these: SW-620, 72 h.
The nature of data set [4]: Inhibition of CHD1L-mediated TCF transcription in human SW-620 M-phenotype cells incubated for 24 hrs by TOPflash luciferase reporter assay. The class given is cell-based. As to conditions: SW-620, 24 h. The method in brief: (§2)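 M-Phenotype cells seeded at 20,000 (SW620) or 10,000 (HCT116) cells/well and transiently transfected with TOPflash for 72 h. Treated for 24 h. Luminescence read with One-Glo after PBS wash, normalised to total protein by BCA on a parallel plate.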
In general terms: A reporter such as luciferase makes a cellular process visible.

Data set [5] is described as follows: Inhibition of CHD1L-mediated TCF transcription in human HCT-116 M-phenotype cells incubated for 24 hrs by TOPflash luciferase reporter assay. The class given is cell-based. As to conditions: HCT-116, 24 h. The method in brief: as §2
In data set [6] the test system is SW-620. Nature of the data set: Cytotoxicity against human SW-620 M-phenotype tumor organoid assessed as reduction in cell viability incubated for 72 hrs by CellTiter Glo assay. The conditions noted are these: SW-620, 72 h. The class given is functional, cell-based. The gist of the method:
(§3)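 Isolated M-Phenotype cells plated at 2,000 cells/well in ultra-low-attachment round-bottom wells, centrifuged to aggregate, then given 2% Matrigel final. Grown 72 h at 37 °C/5% CO2 to form organoids, then dosed for 72 h. CellTiter Glo 3D added 1:1, shaken 45 min at room temperature, luminescence read. Normalised to 0.5% DMSO vehicle; triplicate experiments, technical n = 3.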

Data set [7] has as its system HCT-116. Description: Cytotoxicity against human HCT-116 M-phenotype tumor organoid assessed as reduction in cell viability incubated for 72 hrs by CellTiter Glo assay. The class given is functional, cell-based. The conditions noted are these: HCT-116, 72 h. The method in brief:
as §3
For orientation: In ATP-based viability assays light output follows the ATP content of the culture.

The nature of data set [8]: Cytotoxicty against CRC102 patient-derived tumor organoid assessed as reduction in cell viability incubated for 72 hrs by CellTiter Glo assay. The format is functional, tissue-based. The conditions noted are these: Homo sapiens, Colon cancer organoid. The gist of the method: as §1
Data set [9] can be described thus: Induction of mesenchymal-epithelial transition in human SW-620 M-phenotype tumor organoid assessed as downregulation of vimentin expression by fluorescence analysis. The class given is functional, cell-based. The gist of the method:
(§4)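 M-Phenotype organoids carry a dual reporter (VimPro-GFP, EcadPro-RFP). Dose-response over a 72 h treatment; vimentin promoter activity read as GFP fluorescence by 3D high-content imaging and normalised. Duplicate experiments.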

Data set [10] can be described thus: Induction of mesenchymal-epithelial transition in human HCT-116 M-phenotype tumor organoid assessed as downregulation of vimentin expression by fluorescence analysis. The class given is functional, cell-based. The gist of the method: as §4
Data set [11] relates to SW-620. Nature of the data set: Inhibition of cell stemness in human SW-620 M-phenotype cells assessed as reduction in colony formation. The format is functional, cell-based. The method in brief: (§5)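 M-Phenotype cells plated at 200 (SW620) or 75 (HCT116) cells/well and treated continuously. Medium and drug replenished every three days over 7–10 days of growth. Colonies imaged by high-content imaging and counted. Duplicate experiments with triplicate technical replicates.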

The subject of data set [12] is HCT-116. Nature of the data set: Inhibition of cell stemness in human HCT-116 M-phenotype cells assessed as reduction in colony formation. The class given is functional, cell-based. The method in brief: as §5
The test system of data set [13] is SW-620. Description: Antitumor activity against human SW-620 cells xenografted in athymic nude mouse assessed as decrease in tumor volume at 75 to 125 mg/kg, po measured after 20 to 28 days by caliper method. As to conditions: dose 75-125 mg/kg, time 20-28 day. The format is functional, organism-based. The gist of the method: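 SW620 EMT dual-reporter M-Phenotype cells, 2 × 10^6 cells/100 μL in 1:1 Matrigel:RPMI 1640, injected subcutaneously into each flank of female athymic nude mice (8 weeks old). Randomised at day 5 to vehicle (10% DMSO, 90% PEG 400), 75 or 125 mg/kg. Oral gavage once daily, 5 days/week, for 28–31 days. Caliper tumour volume twice weekly by 4/3*[…]*(L/2)*(W/2)*(H/2).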
(In general: Xenograft models place foreign cells or tissue in a host animal.)

Data set [14] can be described thus: Toxicity in athymic nude mouse xenografted with human SW-620 cells assessed as change in body weight at 75 to 125 mg/kg, po measured after 28 days. The class given is organism-based. The conditions noted are these: in vivo, dose 75-125 mg/kg, time 28 day. The method in brief:
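Female athymic nude mice (8 weeks old) bearing subcutaneous SW620 EMT dual-reporter M-Phenotype flank xenografts. Dosed by oral gavage at 75 or 125 mg/kg, or vehicle (10% DMSO, 90% PEG 400), once daily, 5 days/week, for 28–31 days. Body weight recorded twice weekly.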

Activity calls are given as the source filed them. The calls are words filed in the database; no cut-off is given here.

For the compound `Cc1cc(Nc2ccc(NC(=O)Cc3c[nH]c4cc(Cl)ccc34)cc2)nc(N2CCCC2)n1`, the IC50 in [1] turned out to be 3.4 µM; in [2], 12 µM; with SW-620 [3], 1.4 µM; in [4], 9.6 µM; in [5] it was 4.2 µM; in the data set on SW-620 [6] it was 2 µM. Further, the IC50 was determined as 2.3 µM in the data set with HCT-116 [7]; 8.2 µM in data set [8]; 1.8 µM in data set [9]; 2.5 µM in data set [10]; 0.5 µM in the data set on SW-620 [11]; 0.4 µM in the data set with HCT-116 [12].
As to `Cc1cc(Nc2ccc(NC(=O)Cc3cccc4ccccc34)cc2)nc(N2CCCC2)n1`, the IC50 in data set [1] came out at 3.1 µM; in data set [2] it was 2.9 µM; in [4] it was 2.2 µM; in data set [5], 5.5 µM; in the data set with HCT-116 [7], 2.3 µM; in data set [8] it was 5.3 µM. Also, the IC50 in data set [9] is 1.8 µM; in data set [10], 2.6 µM; in the data set with SW-620 [11], 0.7 µM; in the data set on HCT-116 [12] it was 0.5 µM.
For `Cc1cc(Nc2ccc(NC(=O)Cc3c(C)[nH]c4ccccc34)cc2)nc(N2CCCC2)n1`, the 50% inhibitory concentration (IC50) in data set [1] was found to be 4 µM; in data set [2], 16 µM; in the data set on SW-620 [3], 1.6 µM; in data set [4], 6.4 µM; in [5], 6.9 µM; in the data set with SW-620 [6], 2.3 µM. Also, the IC50 in the data set on HCT-116 [7] came out at 2.2 µM; in data set [8], 11 µM; in [9] it was 1.7 µM; in data set [10], 2.7 µM; with SW-620 [11], 1.6 µM; with HCT-116 [12], 0.9 µM.
For `Cc1cc(Nc2ccc(NC(=O)Cc3cc(Cl)nc4ccccc34)cc2)nc(N2CCCC2)n1`, the IC50 was 3.1 µM in data set [1]; 12 µM in data set [2]; 2.4 µM in the data set on SW-620 [3]; 4.9 µM in data set [4]; 4.9 µM in data set [5]; 1.3 µM with SW-620 [6]. In addition, the half-maximal inhibitory concentration (IC50) is 2.2 µM in the data set on HCT-116 [7]; 3.5 µM in data set [8]; 1.3 µM in data set [9]; 2.6 µM in [10]; 0.3 µM with SW-620 [11]; 0.2 µM in the data set on HCT-116 [12].
Consider `Cc1cc(Nc2ccc(NC(=O)Cc3cccs3)cc2)nc(N2CCCC2)n1`, for which the IC50 in data set [1] is 16 µM; in data set [2], 4 µM; in the data set on SW-620 [3], 4.6 µM; in [4], 43 µM; in data set [5], 38 µM; in the data set on SW-620 [6], 8.7 µM. The IC50 is 9.4 µM in the data set on HCT-116 [7]; 21 µM in data set [8]; 10 µM in data set [9]; 13 µM in [10]; 3.2 µM with HCT-116 [12].
On to `Cc1cc(Nc2ccc(NC(=O)Cc3cc(Br)cs3)cc2)nc(N2CCCC2)n1`, for which the IC50 in data set [1] came out at 4.2 µM; in data set [2], 3.3 µM; in the data set on SW-620 [3] it was 2.6 µM; in data set [4], 12 µM; in data set [5], 8.7 µM; in the data set on SW-620 [6], 2.6 µM. The concentration for half-maximal inhibition (IC50) in the data set with HCT-116 [7] turned out to be 4.3 µM; in data set [8], 8.3 µM; in [9], 3.3 µM; in data set [10], 5 µM; with SW-620 [11], 1.6 µM; in the data set on HCT-116 [12], 0.8 µM. Moreover, the outcome with SW-620 [13] was Active. In addition, the Activity result in data set [14] is listed as “Non-Toxic”.
For `Cc1cc(Nc2ccc(NC(=O)Cc3c[nH]c4ccccc34)cc2)nc(N2CCCC2)n1`, the IC50 in data set [1] amounted to 6.2 µM; in data set [2], 3.3 µM; in [4], 11 µM; in data set [5], 6.9 µM; in the data set on SW-620 [6] it was 1.1 µM; in the data set with HCT-116 [7], 1.4 µM. In addition, the IC50 in data set [8] came out at 9 µM; in data set [9], 1.5 µM; in data set [10], 1.9 µM; in the data set with SW-620 [11] it was 1.1 µM; with HCT-116 [12], 0.9 µM.
